Compound activity (PubChem BioAssay)
This is a sample that favours compounds with a hit; in the whole collection about 2.3% have one here.
b-catenin transl: modulators of beta-catenin nuclear translocation, primary screen, imaging, HeLa cells, immunofluorescence, high-content; 190,000 compounds, 0.3% hits; AID 1665, 2009; nuclear translocation activity, % at 5 µM;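 active = nuclear translocation activity above 50% at 5 µM, with a well cell count of 50 or more; inconclusive = wells under 50 cells across six images, flagged as toxic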;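 also: per-cell ratio of nuclear to cytoplasmic median beta-catenin stain intensity; plate controls were DMSO negative control for no effect and GSK-3 inhibitor IX positive control for full effect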
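Technique: fluorescence imaging of beta-catenin antibody stain plus DAPI / Material: human HeLa cell line / Incubation: compound treatment 24 h, 37°C, 5% CO2 / Read-out basis: % activation of per-cell nuclear versus cytoplasmic median beta-catenin signal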
Dynein cargo inh: inhibitors of GR-EGFP nuclear translocation, primary screen, dynein cargo transport inhibitor project, imaging, high-content, 3617.4 mouse cells; test concentration mostly 20 µM; stimulated with dexamethasone, 1 µM; hits give low values; z-score, hits read low; 220,000 compounds, 0.47% hits;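 active = plate z-score of nuclear minus cytoplasmic receptor signal below a set negative limit, without overly bright fluorescence or cell loss, cut at about -3.5 in these data, passing the limit was not always enough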;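 also: z-score of nuclear minus cytoplasmic ring GR-EGFP intensity difference per well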
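Buffer or medium: tet-free medium with charcoal-stripped serum / Also added: dexamethasone agonist, 1.0 µM final, for 30 min / Timing: induction 48 h, compound 1 h, agonist 30 min / Measured by: high-content fluorescence imaging after fixation / Read-out: nuclear-to-cytoplasmic GR-EGFP distribution per well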
Insulin prom up: insulin promoter activators in MIN6 cells, imaging, high-content screening, mouse beta cells. MIN6 insulin promoter-GFP reporter; hits give high values. z-score at 5 µM. 190,000 compounds, 0.3% hits;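 active = z-score above 3 at 5 µM with at least 500 cells counted in the well; inconclusive = wells under 500 cells, flagged as cytotoxic or low count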
Autophagy mod: autophagy modulators in MEF cells, primary screen, imaging, high-content, MEF GFP-LC3. MEF GFP-LC3 puncta imaging; test concentration mostly 10 µM. calls only at 10 µM (by protocol). 190,000 compounds, 0.98% hits. AID 463193, 2010;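 active = percentage of spot-positive cells more than 3 SD above its plate mean, without a fluorescence outlier flag or 80% toxicity; inconclusive = no clear call, values can overlap the other calls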;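 also: spot-positive cell cutoff set from DMSO-treated cells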
MT stabilize HCS: microtubule stabilizers in HeLa cells, primary screen, imaging, high-content imaging | % tubulin-high responders, % at 10 µM | HeLa tubulin immunostaining HCS, 24 h; share of cells brighter than vehicle mean+2SD | 200,000 compounds, 0.83% hits | AID 2205, 2009;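 active = plate Z-score above 3 for both tubulin-high and condensed-nucleus cell shares, with cell loss under 80%, at 10 µM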;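 also: anti alpha tubulin signal scored within the nucleus-defined area of each cell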
* = called active by the depositor; i = inactive; ? = inconclusive; nt = not tested or not shown; + = active, no number.

SMILES | b-catenin transl | Dynein cargo inh | Insulin prom up | Autophagy mod | MT stabilize HCS
COc1ccc(C(=O)Nc2nc3cc4c(cc3s2)OCCO4)c(OC)c1 | 0 | -0.19 | -0.78 | nt | nt
COCCCNC(=S)NC1CCCCC1 | -6 | 0.44 | 0.13 | i | 3
CN(c1ccccc1C(=O)O)S(C)(=O)=O | -4 | -0.36 | -0.25 | i | 4
CCOc1ccc(N(CC(=O)Nc2ccccc2C)S(=O)(=O)c2c(C)noc2C)cc1 | 68* | 3.1 | 1.3 | i | 15*
CCN(CC)c1ccc(/C=N/NC(=O)c2ccco2)cc1 | nt | 0.91 | -0.02 | i | 20*
Cc1nn(-c2ccccc2)c(C)c1/C=N/NC(=O)c1cc(-c2cccs2)[nH]n1 | 162* | -0.38 | -2 | i | 8.9*
N[C@@H](CO)c1nnc([C@H](CC(=O)O)NC(=O)C2CCNCC2)o1 | 1 | -0.029 | 2.2 | i | 4
Cn1c(=O)c2c(SCCN3CCOCC3)nc(C3CCCC3)nc2n(C)c1=O | -2 | -0.93 | -1 | i | 2
CCOc1ccc(-c2nc(N)ncc2Oc2cccc(OC)c2)c(O)c1 | nt | -1.3 | 0.03 | i | 8.2*
OC(CNCc1ccc(Cl)cc1)(c1ccccc1)c1ccc(F)cc1 (centres undefined) | 3 | 0.12 | nt | + | 2
CN(C)CCCNC1=CC(=O)CC(c2ccccc2)C1 (centres undefined) | 0 | 0.41 | -0.4 | i | 2
COc1ccccc1OCC(O)Cn1c(=N)n(CCN2CCCCC2)c2ccccc21 (centres undefined) | nt | 1 | -5 | + | 2
COc1ccc(CNC(=O)CN2C(=O)C3C4C=CC(C4)C3C2=O)cc1 (centres undefined) | nt | 1.1 | -0.09 | + | 3
Cc1cccc(-n2nnnc2SCn2nnc3ccccc3c2=O)c1 | nt | 3.2 | nt | + | 3
C=C1C(=O)O[C@@H]2C[C@@H](C)[C@@H]3C=CC(=O)[C@@]3(C)[C@@H](OC(C)=O)[C@H]12 | -1 | -3.6* | nt | nt | nt
Oc1nc(Nc2cccc(Cl)c2)sc1/C=C1\C=Nc2ccccc21 | 1 | 0.16 | -1.2 | i | 18*
CCCC1=C(C(=O)OCC)C(/C=C/c2ccccc2)n2ncnc2N1 (centres undefined) | nt | -0.76 | -1 | i | 45*
CCOc1ccccc1NC(=O)CN(c1ccc(OC)cc1)S(=O)(=O)c1c(C)noc1C | 2 | 0.48 | 0.96 | + | 17*
COC(=O)c1c(C)[nH]c(-c2csc(N)n2)c1C | 0 | -0.2 | 2.5 | i | 13*
CCOC(=O)C1CCN(c2nc3ccccc3nc2C(C#N)C(=O)OC(C)C)CC1 (centres undefined) | -1 | -0.61 | -0.31 | + | 4
COc1ccccc1CNC(=O)CN(C)S(=O)(=O)c1cccc2cccnc12 | 0 | 0.61 | 0.01 | nt | nt
Cc1onc(-c2c(Cl)cccc2Cl)c1C(=O)N=C(N)N1CCCC1 | 0 | -0.35 | -0.44 | nt | nt
O=C(O)CCS(=O)(=O)c1nc(-c2cccs2)cc(C(F)(F)F)n1 | -2 | -0.17 | -0.9 | i | 2
CCOc1ccc(C(=O)Nc2ccc(NC(=O)c3ccco3)c(Cl)c2)cc1Cl | nt | -0.14 | -0.08 | + | 3
OCCC1CN(Cc2cn[nH]c2C2CCCCC2)CCN1C1CCCC1 (centres undefined) | -1 | -0.61 | 0.95 | i | 2
SMILES | b-catenin transl | Dynein cargo inh | Insulin prom up | Autophagy mod | MT stabilize HCS
c1ccc(COc2ccccc2CNC23CC4CC(CC(C4)C2)C3)cc1 | 0 | -0.85 | -2.5 | i | 2
Cc1ccc(CNC(=O)CSCc2ccc(F)cc2)cc1 | -1 | -1.1 | nt | i | 2
Cc1cc(O)c(-c2cc(O)c(C)cc2O)cc1O | -4 | -6* | 0 | nt | nt
COC(=O)[C@@]1(Cc2ccccc2)[C@H]2c3cc(C(=O)N4CCCC4)n(CCSCCO)c3C[C@H]2CN1C(=O)c1ccccc1 | 3 | -0.067 | -1.4 | + | 4
COc1ccc(C2C(C#N)=C(C)NC3=C2C(=O)c2ccccc23)cc1 (centres undefined) | 2 | -0.64 | nt | i | 11
Cc1cccc(NC(=O)COn2nnc3ccc(S(C)(=O)=O)cc32)c1 | -2 | -0.094 | 0.48 | i | 1
COc1ccc(-c2cc3cc(OC)c(OC)cc3c(C)n2)cc1 | 0 | 2.6 | 1.3 | nt | nt
CCOc1ccc(C2CC(=O)c3c([nH]c(C(=O)OC)c3C)C2)cc1OC (centres undefined) | 2 | -2.1 | -0.66 | i | 1
O=C(O)CCCCNS(=O)(=O)/C=C/c1ccccc1 | -5 | 0.03 | -0.02 | i | 4
CC1(C)CC[C@]2(C(=O)O)CC[C@]3(C)C(=CC[C@@H]4[C@@]5(C)CC[C@H](O)C(C)(C)[C@@H]5CC[C@]43C)[C@@H]2C1 | -2 | 0.46 | -0.06 | nt | nt
CC(C)N(Cc1cc2ccccc2[nH]c1=O)C(=O)C1CCCCC1 | -2 | -0.4 | 0.39 | + | 1
Cc1[nH]c2ccccc2c1CCC(N)=O | -3 | 0.25 | 0.15 | i | 2
C=CCN(Cc1nc(-c2ccc(OC)c(OC)c2)oc1C)C1CCS(=O)(=O)C1 (centres undefined) | 0 | 0.35 | -1.1 | i | 2
Cc1nc(C)c2c(=O)cc(-c3ccccc3)[nH]c2n1 | 38 | -0.5 | 0.34 | i | 43*
C=CCn1c(C)nnc1SCC(=O)N1CCN(S(=O)(=O)c2ccccc2)CC1 | 0 | 1.4 | 1.2 | nt | nt
CSc1nnc(-c2sc3cc(C(F)(F)F)cnc3c2-c2ccccc2)n1C | nt | 2.1 | -0.57 | i | 40*
CC(C)C(NC(=O)C12CC3CC(CC(C3)C1)C2)C(=O)N/N=C/C1=C(N2CCOCC2)C(=C\c2ccc([N+](=O)[O-])cc2)/CC1 (centres undefined) | 1 | -3 | 0.27 | + | 3
CC(C)n1c(NCc2ccc(N(C)C)cc2)nc2ccccc21 | 0 | -0.42 | 1.2 | + | 3
COc1ccc(N2C(=O)CC(NCc3ccncc3)C2=O)cc1 (centres undefined) | 0 | 0.076 | 0.19 | i | 2
CN(C)c1cc(-c2ccccc2)nc(N)n1 | nt | -0.24 | 0.58 | i | 13*
Cc1ccc(Sc2ncccc2NC(=O)c2ccccc2Cl)cc1 | 2 | -0.62 | -0.35 | nt | nt
O=C(N/N=C/c1ccc(Cl)cc1)C1CC12CCC2 (centres undefined) | 2 | -0.13 | -0.71 | i | 2
COc1cc(C2C(C#N)=C(C)NC3=C2C(=O)c2ccccc23)cc(OC)c1OC (centres undefined) | 5 | -1.1 | -0.76 | i | 16*
Cc1cc(C)cc(C(=O)NC(=S)Nc2ccc(Cc3ccncc3)cc2)c1 | -2 | -0.64 | nt | i | 12*
Cc1ccc(CC(=O)NCCC(=O)O)cc1 | 1 | 0.22 | 0.08 | nt | nt
O=C(Nc1ccc(F)cc1)C1CCC(CNc2c(N3CCCCC3)c(=O)c2=O)CC1 (centres undefined) | 0 | -0.059 | 1 | nt | nt
CCOc1ccccc1C(=O)NC(C)c1ccc2c(c1)OCO2 (centres undefined) | 20 | 2 | nt | i | 42*
N=c1n(CCN2CCCCC2)c2ccccc2n1CC(O)c1ccc(Cl)c(Cl)c1 (centres undefined) | 4 | -3.3 | -1.6 | + | 6
